One assay has as its system Ishikawa. The experiment in a line: Relative stimulation of alkaline phosphatase (AlkP) activity in Ishikawa cells. Format: functional, Homo sapiens. The procedure, abridged:
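Ishikawa cells in phenol red-free medium with charcoal-stripped bovine serum, exposed for 3 days to steroid over at least 6 orders of magnitude of concentration. Cells were freeze-thawed, then given 5 mM p-nitrophenyl phosphate at pH 9.8, read kinetically at 405 nm. RSA = (1/EC50 analogue)/(1/EC50 E2) × 100. At least three experiments in duplicate.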

Assay [1] deals with esterase (Rattus norvegicus). The experiment in a line: Relative hydrolytic activity against esterase in rat hepatic microsomes. The following applies: Liver.

This note sets out measurements from ChEMBL document CHEMBL1134490, “Estradiol-16alpha-carboxylic acid esters as locally active estrogens” (2001).

In the assay with Ishikawa, `C[C@]12CC[C@@H]3c4ccc(O)cc4CC[C@H]3[C@@H]1CCC2=O` [ESTRONE] had an RSA of 7. On the same count and under the same terms, for `C[C@]12CC[C@@H]3c4ccc(O)cc4CC[C@H]3[C@@H]1C[C@@H](CCC(=O)O)[C@@H]2O` the value was 0. The molecule `CCOC(=O)C[C@@H]1C[C@H]2[C@@H]3CCc4cc(O)ccc4[C@H]3CC[C@]2(C)[C@H]1O` had an RHA in assay [1] of 700. The RSA in the assay with Ishikawa was 0.3. `CC(C)OC(=O)[C@@H]1C[C@H]2[C@@H]3CCc4cc(O)ccc4[C@H]3CC[C@]2(C)[C@H]1O` gave an RSA in the assay on Ishikawa of 0.1. On to `COC(=O)CC[C@@H]1C[C@H]2[C@@H]3CCc4cc(O)ccc4[C@H]3CC[C@]2(C)[C@H]1O`, for which the RHA in assay [1] came to 910. The RSA in the assay on Ishikawa amounted to 0.

In the case of `C[C@]12CC[C@@H]3c4ccc(O)cc4CC[C@H]3[C@@H]1C[C@@H](CC(=O)O)[C@@H]2O`, the RSA in the assay with Ishikawa is recorded as 0. In the case of `COC(=O)C[C@@H]1C[C@H]2[C@@H]3CCc4cc(O)ccc4[C@H]3CC[C@]2(C)[C@H]1O`, the RHA in assay [1] worked out at 340. In the assay with Ishikawa, this molecule came in with an RSA of 0.5.
